Assay results reported in PubChem BioAssay.
Calls of active or inactive are those of the source.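 The calls were made as follows, unless noted: active = viability loss from added drug above about 55%, and viability with drug at most 40%, in both replicates (limit read from the data, passing the limit was not always enough); inconclusive = both conditions met in only one replicate; inactive = neither replicate meets both conditions.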

Tests used:
[1] = Her2 expression decrease, cell viability multiplex – SKBR3 breast tumor cells, AlphaScreen, ATP viability, primary screen (AID 461;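 active = Her2 level under about 52% in both replicate screens, with viability over 70% of control, limit read from the data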;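 as to Her2 level: lower value means less Her2 protein in the cells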;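 as to viability: percent of carrier control wells set as 100% viability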); conditions: SKBR3 Her2 protein level, 18-24 h, measured here: SKBR3 viability, ATP luminescence, at 10 µM
[2] = biological target: Receptor tyrosine-protein kinase erbB-2 (Homo sapiens) (UniProt P04626); test: as above; conditions: 18-24 h, at 10 µM, stronger effect = lower value
[3] = reduced viability of SK-BR-3 breast cancer cells – cell-based, 24 h, human, pilot screen (AID 572;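 active = viability at or below 10% of carrier control in both of two separate runs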;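 also: compound exposure lasted between 18 and 24 h rather than exactly 24 h; 100% = carrier-treated control wells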); conditions: SK-BR-3 viability, CellTiter-Glo luminescence, at 10 µM, stronger effect = lower value
[4] = HUVEC growth inhibition – cell-based, human, primary screen (AID 575;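 active = viability at or below 30% in both replicate assays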;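 also: 100% = median of untreated cell wells with 0.1% DMSO on each plate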); conditions: HUVEC proliferation, CellTiter-Glo luminescence, 72 h; at 10 µM; stronger effect = lower value
Procedure, shortened: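 Assay system: primary human umbilical vein endothelial cells / Buffer or medium: endothelial basal medium with 2% FBS plus growth supplements / Compound dosing: one dose, 10 µM final, 0.1% DMSO / Timing: 72 h treatment at 37 °C / Signal: CTG luminescence / Benchmarks: 32 DMSO-only cell-control wells (high), 32 MePR drug-control wells (low) per plate / Plate: collagen-coated 384-well format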

[5] = H69AR cell proliferation blockers – human, duplicate replicates, primary screen (AID 580;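 active = viability at or under a set limit in both replicates, limit being median viability minus 3 SD, cut at about 48% in these data, passing the limit was not always enough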;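 also: 100% = mean luminescence of untreated wells and 0% = no signal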); conditions: H69AR lung tumor cells viability, ATP luminescence, 72 h; at 10 µM; stronger effect = lower value
[6] = MRP1 drug-resistance reversers in H69AR cells – cell-based, doxorubicin co-treatment, pilot screen (AID 601); conditions: CellTiter-Glo, 72 h, at 10 µM; for differential viability (reversal): stronger effect = higher value
[7] = yeast transport mutant growth inhibition pilot in 384-well plates, post-Golgi transport modulator project (AID 636; in the data active = inhibition above about 31%); conditions: absorbance 615 nm, about 18 h, stronger effect = higher value
[8] = growth suppression of yeast trafficking mutant, preliminary HTS, modulators of trafficking downstream of Golgi apparatus project, 1536-format plate, OD 615 nm (AID 637; in the data active = inhibition above about 30%); conditions: yeast transport mutant growth, absorbance 615 nm, 18 h; stronger effect = higher value
[9] = H69AR cells + 2 uM doxorubicin, measured here: viability with 2 uM doxorubicin, stronger effect = lower value
[10] = H69AR cells, compound alone cytotoxicity

Receptor tyrosine-protein kinase erbB-2 (Homo sapiens), sequence (P04626 whole entry, looked up): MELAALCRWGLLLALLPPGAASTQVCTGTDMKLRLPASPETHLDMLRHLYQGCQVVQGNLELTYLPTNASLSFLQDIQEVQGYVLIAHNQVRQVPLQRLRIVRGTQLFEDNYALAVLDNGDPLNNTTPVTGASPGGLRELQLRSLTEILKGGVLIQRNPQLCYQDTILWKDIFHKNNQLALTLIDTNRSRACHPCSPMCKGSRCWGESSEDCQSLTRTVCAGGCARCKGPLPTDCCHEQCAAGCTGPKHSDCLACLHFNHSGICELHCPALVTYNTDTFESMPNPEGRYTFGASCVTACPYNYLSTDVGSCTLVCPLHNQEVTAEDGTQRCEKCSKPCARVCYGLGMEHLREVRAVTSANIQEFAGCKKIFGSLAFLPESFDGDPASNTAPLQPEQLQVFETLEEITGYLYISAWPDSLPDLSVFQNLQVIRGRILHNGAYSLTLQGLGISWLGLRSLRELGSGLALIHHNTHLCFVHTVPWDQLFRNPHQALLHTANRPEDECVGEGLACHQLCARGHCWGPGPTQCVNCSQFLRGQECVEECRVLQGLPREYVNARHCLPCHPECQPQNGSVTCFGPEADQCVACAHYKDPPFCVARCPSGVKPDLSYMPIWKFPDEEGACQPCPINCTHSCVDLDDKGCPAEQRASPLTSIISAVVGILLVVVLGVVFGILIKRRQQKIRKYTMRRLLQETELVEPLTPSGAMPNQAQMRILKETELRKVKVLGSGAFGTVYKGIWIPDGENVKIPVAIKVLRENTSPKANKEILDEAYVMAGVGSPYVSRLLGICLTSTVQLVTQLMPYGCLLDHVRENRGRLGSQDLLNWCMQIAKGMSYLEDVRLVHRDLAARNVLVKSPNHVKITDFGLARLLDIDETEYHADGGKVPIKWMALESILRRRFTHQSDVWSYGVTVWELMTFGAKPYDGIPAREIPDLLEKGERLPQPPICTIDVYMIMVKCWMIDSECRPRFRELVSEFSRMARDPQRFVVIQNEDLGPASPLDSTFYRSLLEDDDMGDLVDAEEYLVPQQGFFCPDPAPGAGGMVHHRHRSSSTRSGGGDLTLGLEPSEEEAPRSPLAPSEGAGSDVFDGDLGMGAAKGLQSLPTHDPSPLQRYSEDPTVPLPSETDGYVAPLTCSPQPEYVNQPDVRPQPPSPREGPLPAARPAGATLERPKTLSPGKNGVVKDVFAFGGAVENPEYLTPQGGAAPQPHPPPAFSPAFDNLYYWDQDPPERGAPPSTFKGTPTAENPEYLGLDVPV

SMILES	viability [1] [%]	Her2 level [2]	viability [3]	viability [4]	viability [5]	differential viability (reversal) ([6]; H69AR cells + 2 uM doxorubicin)	viability [6, 9] [%]	viability [6, 10] [%]	inhibition [7]	inhibition [8]
CC(C)N1C(=O)C2C(C(=O)NC3CCCCC3)C3C=CC2(O3)C1C(=O)NC1CCCC1 (stereo not given)	94.5	87% (inactive)	94.5% (inactive)	107% (inactive)	109% (inactive)	15.9% (inactive)	93.5	109	-4.67% (inactive)	-1.11% (inactive)
Cc1cc(NC(=O)COc2cccc3cccnc23)no1	93	75% (inactive)	93% (inactive)	102% (inactive)	81% (inactive)	1.54% (inactive)	79.5	81	-5.47% (inactive)	-2.79% (inactive)
Cc1ccc(Cn2c(SCCN3CCCCC3)nc3c2c(=O)[nH]c(=O)n3C)cc1	94.5	104% (inactive)	94.5% (inactive)	84.1% (inactive)	81.7% (inactive)	-3.14% (inactive)	84.8	81.7	-7.6% (inactive)	-6.83% (inactive)
COc1ccc(-c2nnc(SCC(=O)Nc3ccc(Cl)cc3)n2C)cc1	82.5	104% (inactive)	82.5% (inactive)	92.8% (inactive)	90.2% (inactive)	8% (inactive)	82.2	90.2	-0.93% (inactive)	-9.21% (inactive)
CCOc1nc2ccccc2nc1NS(=O)(=O)c1ccccc1	83	75% (inactive)	83% (inactive)	91.3% (inactive)	88.5% (inactive)	0.49% (inactive)	88	88.5	-2.24% (inactive)	3.82% (inactive)
CCC(=O)c1ccc(OCCN2CCOCC2)cc1	99.5	91.5% (inactive)	99.5% (inactive)	111% (inactive)	109% (inactive)	17% (inactive)	92.1	109	-5% (inactive)	-3.87% (inactive)
O=C(COC(=O)C1=COCCO1)Nc1ccccc1Oc1ccccc1	113	95% (inactive)	113% (inactive)	97.8% (inactive)	93.8% (inactive)	5.48% (inactive)	88.3	93.8	-7.37% (inactive)	-1.64% (inactive)
Cc1c(C(=O)NCc2cccnc2)sc2ncn(CC(=O)N3CCCCC3C)c(=O)c12 (stereo not given)	98	88.5% (inactive)	98% (inactive)	102% (inactive)	97% (inactive)	1.24% (inactive)	95.8	97	-0.79% (inactive)	1.61% (inactive)
Cc1cc(C(=O)CSc2nnc(-c3ccco3)o2)c(C)n1CC1COc2ccccc2O1 (stereo not given)	91.5	94% (inactive)	91.5% (inactive)	74.3% (inactive)	89% (inactive)	-9.8% (inactive)	98.8	89	-2.67% (inactive)	-9.52% (inactive)
COc1cc(S(=O)(=O)N2CCOCC2)ccc1NC(=O)COC(=O)C12CC3CC(CC(C3)C1)C2	92	73.5% (inactive)	92% (inactive)	87.2% (inactive)	85% (inactive)	-11.2% (inactive)	96.2	85	0.38% (inactive)	-11.7% (inactive)
COc1ccccc1C(=O)N1CCN=C1SCc1cccnc1	102	103% (inactive)	102% (inactive)	97.5% (inactive)	96.8% (inactive)	11.6% (inactive)	85.3	96.8	-3.65% (inactive)	-2.06% (inactive)
Cn1c(=O)n(CC(=O)OCc2ccccc2)c(=O)c2c1nc1n2CCCN1C1CCCCC1	81	86% (inactive)	81% (inactive)	96.4% (inactive)	78.7% (inactive)	32.8% (inactive)	45.9	78.7	-6.35% (inactive)	-0.16% (inactive)
c1ccc(-c2nn3c(Cn4nnc5ccccc54)nnc3s2)nc1	102	114% (inactive)	102% (inactive)	75.6% (inactive)	101% (inactive)	9.54% (inactive)	91.5	101	-2.89% (inactive)	-2.67% (inactive)
O=C(Nc1cccc2ccccc12)c1cnccn1	82	88.5% (inactive)	82% (inactive)	92.3% (inactive)	95% (inactive)	12.5% (inactive)	82.5	95	-7.53% (inactive)	-1.59% (inactive)
CCN(CC)CCN1C(=O)Cn2c(C)c(C)c3cccc1c32	108	92.5% (inactive)	108% (inactive)	95.7% (inactive)	84.6% (inactive)	-1.94% (inactive)	86.5	84.6	-7.47% (inactive)	-1.75% (inactive)
CCC1CCCN1Cn1cnc2c([nH]c3ccc(OC)cc32)c1=O (stereo not given)	104	90% (inactive)	104% (inactive)	111% (inactive)	91.3% (inactive)	1.38% (inactive)	89.9	91.3	-5.6% (inactive)	2.42% (inactive)
COc1ccc2c(-c3cccnc3)cc(=O)[nH]c2c1	116	93.5% (inactive)	116% (inactive)	87.2% (inactive)	96% (inactive)	8.77% (inactive)	87.2	96	-6.4% (inactive)	4.43% (inactive)
CCOC(=O)c1cnn(-c2cc(C)c3cc(C)cc(C)c3n2)c1N	88.5	104% (inactive)	88.5% (inactive)	95.5% (inactive)	82.5% (inactive)	-2.12% (inactive)	84.6	82.5	1.82% (inactive)	-8.89% (inactive)
CCN(C(=O)c1cc2cc3ccc(C)cc3nc2o1)c1ccc(OC)cc1	85.5	99.5% (inactive)	85.5% (inactive)	61% (inactive)	83.1% (inactive)	-12.9% (inactive)	96	83.1	-6.27% (inactive)	-6.39% (inactive)
CC1CCCCC1NC(=O)c1nn(C)c(=O)c2ccccc12 (stereo not given)	88	104% (inactive)	88% (inactive)	90.4% (inactive)	89.2% (inactive)	13.3% (inactive)	75.8	89.2	-1.69% (inactive)	-10% (inactive)
CC1CCc2c(sc(N)c2C(N)=O)C1 (stereo not given)	95.5	81% (inactive)	95.5% (inactive)	86.7% (inactive)	91.5% (inactive)	6.62% (inactive)	84.9	91.5	-0.26% (inactive)	4.5% (inactive)
O=C1CN(C(=O)COC(=O)c2ccccc2NC(=O)c2ccco2)c2ccccc2N1	94	106% (inactive)	94% (inactive)	97.3% (inactive)	83.6% (inactive)	-14.1% (inactive)	97.6	83.6	-5.95% (inactive)	-0.49% (inactive)
COc1ccc(OC)c(C(=O)c2coc3ccc(O)c(CN4CCOCC4)c23)c1	95.5	78% (inactive)	95.5% (inactive)	97.8% (inactive)	90.1% (inactive)	-4.02% (inactive)	94.1	90.1	-5.07% (inactive)	-8.73% (inactive)
COc1ccc(OC)c(NC(=O)CSc2ncccc2C(=O)O)c1	104	98% (inactive)	104% (inactive)	100% (inactive)	104% (inactive)	7.42% (inactive)	96.4	104	-3.29% (inactive)	-3.45% (inactive)
COCCCn1c2nc3ccccc3nc2c2c(=O)n(-c3ccccc3OC)cnc21	97.5	100% (inactive)	97.5% (inactive)	97.8% (inactive)	73.7% (inactive)	6.27% (inactive)	67.5	73.7	-0.8% (inactive)	4.75% (inactive)
O=c1c2c3c(sc2n2cnnc2n1CCc1ccccc1)CCCC3	96.5	78.5% (inactive)	96.5% (inactive)	57.7% (inactive)	77.1% (inactive)	8.96% (inactive)	68.1	77.1	-3.47% (inactive)	6.45% (inactive)
C[C@H](NC(=O)Nc1cccc(C(F)(F)F)c1)C(=O)O	108	108% (inactive)	108% (inactive)	94.3% (inactive)	93.2% (inactive)	5.33% (inactive)	87.9	93.2	-3.07% (inactive)	1.61% (inactive)
COCCn1c(=NC(=O)CSC(C)=O)sc2cc(F)ccc21	85	82.5% (inactive)	85% (inactive)	75.4% (inactive)	58.2% (inactive)	0.03% (inactive)	58.2	58.2	-3.16% (inactive)	-2.86% (inactive)
